Data on 13 molecules can be found in ChEMBL document CHEMBL1138602, “Discovery of sodium 6-[(5-chloro-2-{[(4-chloro-2-fluorophenyl)methyl]oxy}phenyl)methyl]-2-pyridinecarboxylate (GSK269984A) an EP(1) receptor antagonist for the treatment of inflammatory pain” (Bioorg Med Chem Lett, 2009).

Data set [1] deals with T1, Prostaglandin E2 receptor EP1 subtype (Homo sapiens, UniProt P34995).
T1 sequence (P34995 whole entry): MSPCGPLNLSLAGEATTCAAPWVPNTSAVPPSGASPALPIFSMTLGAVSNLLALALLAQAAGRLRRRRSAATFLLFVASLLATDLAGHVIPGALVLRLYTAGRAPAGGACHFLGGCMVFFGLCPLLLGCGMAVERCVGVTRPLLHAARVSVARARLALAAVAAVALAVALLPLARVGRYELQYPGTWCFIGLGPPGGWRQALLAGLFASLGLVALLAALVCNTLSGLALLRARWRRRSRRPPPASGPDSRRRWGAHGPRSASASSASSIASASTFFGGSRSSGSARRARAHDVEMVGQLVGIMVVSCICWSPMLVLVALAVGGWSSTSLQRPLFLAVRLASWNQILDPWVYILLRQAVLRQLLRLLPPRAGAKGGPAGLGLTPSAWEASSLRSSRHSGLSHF
As to the kind of experiment: Displacement of [3H]PGE2 from human EP1 receptor expressed in CHO cells. The format is cell-based. In short, it runs like this: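 Radioligand binding with [3H]-PGE2 in CHO cells overexpressing human EP1 receptor. Values are the mean of at least three experiments with standard deviations.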

A further data set concerns Brain. As to the kind of experiment: (§1) Drug level in brain of complete Freund's adjuvant-induced rat inflammatory pain model at 10 mg/kg, po administered after 23 hrs of adjuvant challenge measured after 1 hr. Particulars: in vivo, 1 h. Format: ADME, organism-based. On the set-up: dose 10 mg/kg, route oral. In outline:
(§2)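 CFA rat study: oral doses of 1, 3 or 10 mg/kg given 23 h after intraplantar adjuvant, samples 1 h post-dose. Blood values are the mean from seven animals. Brain values are the mean from three animals.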

In data set [2] the test system is Rattus norvegicus. The experiment in a line: […] activity against complete Freund's adjuvant-induced inflammatory pain in rat assessed as reversal of hypersensitivity at 10 mg/kg, po administered 23 hrs post-adjuvant challenge measured after 1 hr. The format is functional. In outline:
(§3)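 Rats given adjuvant by intraplantar injection; oral dosing at 1, 3 and 10 mg/kg 23 h later. Hypersensitivity assessed by weight-bearing 1 h post-dose. ED50 derived across doses.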

Data set [3] is described as follows: Lipophilicity, log D at pH 7.4. Format: physicochemical. The conditions noted are these: buffer.
Data set [4] can be described thus: Metabolic stability in human liver microsomes assessed as compound turnover after 30 mins. Format: ADME, Microsome. The conditions noted are these: read-out: Stability. Background: Microsomes from liver hold many membrane-bound enzymes, among them those of drug oxidation.
In data set [5] the target is T1, Prostaglandin E2 receptor EP1 subtype. As to the kind of experiment: Antagonist activity at human recombinant EP1 receptor expressed in CHO cells assessed as inhibition of PGE2-mediated intracellular calcium mobilization by FLIPR method. The format is functional, cell-based. In outline: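 CHO cells recombinantly overexpressing human EP1 receptor; antagonism measured as block of PGE2-mediated intracellular Ca2+ mobilization. Values are the mean of at least three experiments with standard deviations.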
(Calcium assays in cells follow changes in intracellular calcium, usually with a dye or a luminescent sensor.)

For another data set, the target named is Cytochrome P450 2D6 (Homo sapiens, UniProt P10635). The experiment in a line: Inhibition of human CYP2D6. Format: ADME. In outline:
(§4)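 Inhibition of metabolism of fluorometric substrates (Cypex protocol); IC50 values are the mean of three experiments ± standard deviation.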

Another data set deals with Cytochrome P450 2C9 (Homo sapiens, UniProt P11712). As to the kind of experiment: Inhibition of human CYP2C9. Format: ADME. In outline:
as §4

Data set [6] can be described thus: Metabolic stability in rat liver microsomes assessed as compound turnover after 30 mins. Particulars: read-out: Stability. Format: ADME, Microsome.
In a further data set the target is Cytochrome P450 2C19 (Homo sapiens, UniProt P33261). The experiment in a line: Inhibition of human CYP2C19. Format: ADME. In outline: as §4
Chain of Cytochrome P450 2C19 (P33261 whole entry): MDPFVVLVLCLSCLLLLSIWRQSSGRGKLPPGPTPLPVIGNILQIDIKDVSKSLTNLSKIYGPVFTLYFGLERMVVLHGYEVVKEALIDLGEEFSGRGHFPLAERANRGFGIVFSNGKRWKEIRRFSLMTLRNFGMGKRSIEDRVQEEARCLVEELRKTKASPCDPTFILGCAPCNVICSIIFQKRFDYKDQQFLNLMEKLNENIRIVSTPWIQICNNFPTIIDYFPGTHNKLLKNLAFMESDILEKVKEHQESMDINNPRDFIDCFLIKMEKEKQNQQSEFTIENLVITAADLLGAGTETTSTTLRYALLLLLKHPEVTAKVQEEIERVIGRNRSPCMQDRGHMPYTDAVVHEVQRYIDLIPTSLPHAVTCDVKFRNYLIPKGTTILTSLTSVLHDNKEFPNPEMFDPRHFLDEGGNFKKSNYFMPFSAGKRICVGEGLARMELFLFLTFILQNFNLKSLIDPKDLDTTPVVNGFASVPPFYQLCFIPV
Another data set addresses T2, Cytochrome P450 1A2 (Homo sapiens, UniProt P05177).
T2 sequence (P05177 whole entry): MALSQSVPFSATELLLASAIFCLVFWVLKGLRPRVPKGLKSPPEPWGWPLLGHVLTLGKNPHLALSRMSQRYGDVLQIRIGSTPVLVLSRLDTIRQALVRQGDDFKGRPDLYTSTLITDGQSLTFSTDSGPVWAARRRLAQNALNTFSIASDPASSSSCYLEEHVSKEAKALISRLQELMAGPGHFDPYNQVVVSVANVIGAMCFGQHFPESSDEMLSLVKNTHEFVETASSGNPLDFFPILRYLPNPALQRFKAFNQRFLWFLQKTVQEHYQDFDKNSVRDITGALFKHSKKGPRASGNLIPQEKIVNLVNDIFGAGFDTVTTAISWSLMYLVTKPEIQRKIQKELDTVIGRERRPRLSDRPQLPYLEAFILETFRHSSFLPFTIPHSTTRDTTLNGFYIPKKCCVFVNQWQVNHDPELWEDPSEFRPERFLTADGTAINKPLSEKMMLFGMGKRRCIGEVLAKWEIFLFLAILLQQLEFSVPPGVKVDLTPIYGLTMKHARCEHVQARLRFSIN
The experiment in a line: Inhibition of human CYP1A2. Format: ADME. In short, it runs like this: as §4

The nature of data set [7]: Selectivity for human recombinant EP1 receptor over DP1.
Data set [8] can be described thus: Ratio of drug level in brain to blood in complete Freund's adjuvant-induced rat inflammatory pain model at 3 mg/kg, po administered after 23 hrs of adjuvant challenge measured after 1 hr. Format: ADME, organism-based. On the set-up: dose 3 mg/kg, route oral. Particulars: brain and blood. In outline: (§5)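 Rat CFA inflammatory pain model: oral dosing at 1, 3 or 10 mg/kg 23 h after intraplantar adjuvant; blood and brain sampled 1 h post-dose from the same animal; Br:Bl ratio is the mean from three animals.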

The nature of data set [9]: Drug level in brain of complete Freund's adjuvant-induced rat inflammatory pain model at 3 mg/kg, po administered after 23 hrs of adjuvant challenge measured after 1 hr. Format: ADME, organism-based. Further details: dose 3 mg/kg, route oral. The conditions noted are these: read-out: Drug uptake. In outline:
as §2

Data set [10] is described as follows: Drug level in brain of complete Freund's adjuvant-induced rat inflammatory pain model at 1 mg/kg, po administered after 23 hrs of adjuvant challenge measured after 1 hr. Format: ADME, organism-based. On the set-up: dose 1 mg/kg, route oral. The conditions noted are these: read-out: Drug uptake. In short, it runs like this:
as §2

The nature of data set [11]: Ratio of drug level in brain to blood in complete Freund's adjuvant-induced rat inflammatory pain model at 1 mg/kg, po administered after 23 hrs of adjuvant challenge measured after 1 hr. Further details: dose 1 mg/kg, route oral. The conditions noted are these: brain and blood. The format is ADME, organism-based. In outline:
as §5

In data set [12] the target is T3, Cytochrome P450 3A4 (Homo sapiens, UniProt P08684). As to the kind of experiment: Inhibition of human CYP3A4 using PPR substrate. The format is ADME.
T3 sequence (P08684 whole entry): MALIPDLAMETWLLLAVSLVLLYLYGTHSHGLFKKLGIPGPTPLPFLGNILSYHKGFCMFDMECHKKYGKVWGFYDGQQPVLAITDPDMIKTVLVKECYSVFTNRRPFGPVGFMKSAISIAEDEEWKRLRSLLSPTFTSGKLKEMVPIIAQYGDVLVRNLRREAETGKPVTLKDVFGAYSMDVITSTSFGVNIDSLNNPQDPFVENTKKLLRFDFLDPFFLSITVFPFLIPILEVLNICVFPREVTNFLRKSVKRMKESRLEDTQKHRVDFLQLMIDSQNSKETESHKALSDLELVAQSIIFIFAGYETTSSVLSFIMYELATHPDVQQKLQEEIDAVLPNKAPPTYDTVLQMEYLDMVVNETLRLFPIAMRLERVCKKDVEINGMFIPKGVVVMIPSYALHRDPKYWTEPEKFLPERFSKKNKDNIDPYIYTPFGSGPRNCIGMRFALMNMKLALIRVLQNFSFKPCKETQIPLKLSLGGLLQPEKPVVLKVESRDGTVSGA
Data set [13] in a line: as §1. The format is ADME, organism-based. Further details: dose 10 mg/kg, route oral. Particulars: brain, read-out: Drug uptake. In short, it runs like this: as §2
Data set [14] can be described thus: Drug level in blood of complete Freund's adjuvant-induced rat inflammatory pain model at 10 mg/kg, po administered after 23 hrs of adjuvant challenge measured after 1 hr. The format is ADME, organism-based. Further details: dose 10 mg/kg, route oral. Particulars: read-out: Drug uptake. In outline:
as §2

Data set [15] in a line: Drug level in blood of complete Freund's adjuvant-induced rat inflammatory pain model at 3 mg/kg, po administered after 23 hrs of adjuvant challenge measured after 1 hr. The format is ADME, organism-based. Further details: dose 3 mg/kg, route oral. The conditions noted are these: read-out: Drug uptake. In outline: as §2
Data set [16] relates to Rattus norvegicus. The experiment in a line: […] activity against complete Freund's adjuvant induced inflammatory pain in po dosed rat assessed as reversal of hypersensitivity post-adjuvant challenge after 1 hr. The format is functional. In outline:
as §3

Data set [17] can be described thus: Drug level in blood of complete Freund's adjuvant-induced rat inflammatory pain model at 1 mg/kg, po administered after 23 hrs of adjuvant challenge measured after 1 hr. The format is ADME, organism-based. On the set-up: dose 1 mg/kg, route oral. The conditions noted are these: read-out: Drug uptake. In outline:
as §2

A short description of data set [18]: Ratio of drug level in brain to blood in complete Freund's adjuvant-induced rat inflammatory pain model at 10 mg/kg, po administered after 23 hrs of adjuvant challenge measured after 1 hr. Format: ADME, organism-based. Further details: dose 10 mg/kg, route oral. The conditions noted are these: brain and blood. In outline:
as §5

Data set [19] addresses T3, Cytochrome P450 3A4. The experiment in a line: Inhibition of human CYP3A4 using DEF substrate. Format: ADME.

Chain of Cytochrome P450 2C9 (P11712 whole entry): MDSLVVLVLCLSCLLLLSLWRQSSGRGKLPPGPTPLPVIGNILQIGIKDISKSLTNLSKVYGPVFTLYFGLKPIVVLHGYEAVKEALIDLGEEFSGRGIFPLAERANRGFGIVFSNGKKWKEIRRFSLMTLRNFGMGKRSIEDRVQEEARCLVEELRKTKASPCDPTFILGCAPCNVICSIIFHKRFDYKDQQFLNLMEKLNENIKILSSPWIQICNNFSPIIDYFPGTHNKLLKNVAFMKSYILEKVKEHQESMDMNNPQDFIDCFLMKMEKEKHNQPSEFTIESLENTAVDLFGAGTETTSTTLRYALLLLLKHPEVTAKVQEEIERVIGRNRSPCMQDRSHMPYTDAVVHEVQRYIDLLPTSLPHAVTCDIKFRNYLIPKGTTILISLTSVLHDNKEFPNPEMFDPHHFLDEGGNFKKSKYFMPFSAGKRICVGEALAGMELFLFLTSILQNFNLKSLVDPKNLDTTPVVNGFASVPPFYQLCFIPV
Chain of Cytochrome P450 2D6 (P10635 whole entry): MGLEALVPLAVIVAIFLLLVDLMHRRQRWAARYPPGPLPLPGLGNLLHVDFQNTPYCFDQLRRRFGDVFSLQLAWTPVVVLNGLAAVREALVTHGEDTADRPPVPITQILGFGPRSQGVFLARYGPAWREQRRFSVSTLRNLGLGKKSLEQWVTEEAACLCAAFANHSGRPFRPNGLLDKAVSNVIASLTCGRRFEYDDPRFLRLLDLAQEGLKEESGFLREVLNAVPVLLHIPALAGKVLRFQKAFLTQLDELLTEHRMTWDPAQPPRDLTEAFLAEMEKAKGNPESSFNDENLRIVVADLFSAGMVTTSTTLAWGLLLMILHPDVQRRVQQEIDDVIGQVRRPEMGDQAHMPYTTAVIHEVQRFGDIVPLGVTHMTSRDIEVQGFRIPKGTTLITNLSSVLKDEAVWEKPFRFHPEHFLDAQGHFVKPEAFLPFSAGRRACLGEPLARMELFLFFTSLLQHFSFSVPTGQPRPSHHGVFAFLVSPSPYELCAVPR

For `O=C(O)c1cccc(Cc2cc(Cl)ccc2OCc2ccc(Cl)cc2)n1`, the half-inhibitory concentration (IC50) in [1] is 39.8 nM.
Turning to `O=C(O)c1cccc(Cc2cc(Cl)ccc2OCc2ccccc2F)n1`, the IC50 in data set [1] is 79.4 nM.
Still for that read-out and setting: the value for `O=C(O)c1cccc(Cc2cc(Cl)ccc2OCc2ccc(F)cc2)n1` was 100 nM; that for `O=C(O)c1cccc(Cc2cc(Cl)ccc2OCc2c(F)cc(F)cc2F)n1` was 79.4 nM.
`Cc1cc(C(=O)[O-])nn1Cc1cc(Br)ccc1OCc1ccc(Cl)cc1Cl.[Na+]` had an IC50 in data set [1] of 0.129 nM. Moreover, in the data set with Brain, the Ratio is < 0.05. Moreover, the Activity in the data set with Rattus norvegicus [2] was 70%.
As to `O=C(O)c1cccc(Cc2cc(Cl)ccc2OCc2ccc(Cl)cc2Cl)n1`, the IC50 in data set [1] was 10 nM; on Cytochrome P450 2D6 it was > 50000 nM; on Cytochrome P450 2C9, 4800 nM; on Cytochrome P450 2C19, > 50000 nM; on Cytochrome P450 1A2, 32000 nM. In data set [3], this molecule had a pH-dependent lipophilicity (logD) of 2.6. Also, the metabolised at 0.5 h in [4] and in data set [6] was < 15% each time. The inhibition constant (Ki) in data set [5] is 25.1 nM.
In [1], `O=C(O)c1cccc(Cc2cc(Cl)ccc2OCC2CCCCC2)n1` showed an IC50 of 100 nM.
In [1], `O=C(O)c1cccc(Cc2cc(Cl)ccc2OCC2CC2)n1` gave a concentration for half-maximal inhibition (IC50) of 200 nM.
Turning to `O=C(O)c1cccc(C2=C(c3cc(Cl)ccc3OCc3ccc(F)cc3F)CCC2)n1`, the fold change (FC) in data set [7] is > 400.
The molecule `O=C(O)c1cccc(Cc2cc(Cl)ccc2OCc2ccc(F)cc2F)n1` showed an IC50 in [1] of 25.1 nM.
In the case of `O=C(O)c1cccc(Cc2cc(Cl)ccc2OCC2CCCC2)n1`, in data set [1], the IC50 is 31.6 nM.
On to `O=C([O-])c1cccc(Cc2cc(Cl)ccc2OCc2ccc(F)cc2Cl)n1.[Na+]`, for which the partition ratio (Kp) at 1 h worked out at 0.3 in data set [8], 0.31 in [11] and 0.31 in [18]. Further, the concentration at 1 h in data set [9] came to 256 nM; in data set [10], 93 nM; in data set [13], 1120 nM; in data set [14], 3010 nM; in data set [15], 836 nM; in data set [17] it was 346 nM. Also, the half-inhibitory concentration (IC50) was 12.6 nM in data set [1]; > 100000 nM against Cytochrome P450 3A4 [12]; > 100000 nM on Cytochrome P450 2D6; 15000 nM at Cytochrome P450 2C9; 28000 nM against Cytochrome P450 2C19; 61000 nM at Cytochrome P450 1A2. At Cytochrome P450 3A4 [19], this molecule showed an IC50 of 35000 nM. In data set [3], the log distribution coefficient (logD) came out at 2. Also, the Ki in data set [5] is 100 nM. Besides, the median effective dose (ED50) with Rattus norvegicus [16] was 5.6 mg/kg.
Regarding `O=C(O)c1cccc(Cc2cc(Cl)ccc2OCc2ccccc2Cl)n1`, the IC50 in data set [1] was 39.8 nM.

A word on the IC50: it is the concentration that gives 50% inhibition. A high value points to a need for much substance. As usually defined, the logD is the decadic logarithm of the distribution of all forms, ionised or not, between an organic phase and buffer at a given pH. A low value points to a more hydrophilic compound. As a reminder, the Ki is the equilibrium dissociation constant of an inhibitor or competing ligand from its target. For orientation: Kp means the ratio of the level in a tissue or fluid to that in plasma or blood. A word on the ED50: it is the dose that gives a 50% effect, or the effect in half of the subjects.
